Each block holds one compound with its values, some of them ahead of it.
Assays:
[1] = Induction of CYP3A (unknown origin); format: ADME; conditions: human
[2] = biological target: Acyl-CoA (8-3)-desaturase (Rattus norvegicus, UniProt Q920R3); experiment: Displacement of [3H]T-3364366 from D5D in rat liver microsomal membrane preincubated for 15 mins followed by radioligand addition measured after 150 mins by TopCount microscintillation counting assay; format: cell membranes
Procedure, shortened: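 Rat liver microsome fraction (30 μg/well) preincubated 15 min with test compound at room temperature in 10 mM Tris-HCl pH 7.5, 100 mM KCl, 10 mM NaF buffer, 200 μL/well; bound ligand trapped on GF/C filters, washed 5× with ice-cold buffer, counted by scintillation. Nonspecific binding with 10 μM unlabeled T-3364366; IC50 from three-parameter logistic fit.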

[3] = biological target: Acyl-CoA (8-3)-desaturase (Homo sapiens, UniProt O60427); experiment: Inhibition of D5D in human HepG2 cells assessed as [14C]AA formation from [14C]DGLA preincubated for 30 mins followed by [14C]eicosatrienoic acid addition measured after 3 hrs by TLC analysis; format: cell-based
Procedure, shortened: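 HepG2 plated at 1 × 10^5 cells/well, cultured overnight in DMEM/10% FBS, PBS-washed, then preincubated 30 min at 37 °C with compound in DMEM with penicillin/streptomycin and 0.3% BSA. 0.1 μCi [14C]eicosatrienoic acid added and cells incubated 3 h at 37 °C; lipids saponified overnight at 55 °C with NaOH, acidified, extracted with chloroform/MeOH, separated by TLC.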

Mus musculus [4] = experiment: In vivo inhibition of D5D in C57BL/6J mouse liver assessed as decrease in AA/DGLA ratio by measuring inhibition index at 3 mg/kg, qd administered via oral gavage for 4 days by HPLC analysis relative to control; format: functional; conditions: 96 h
Procedure, shortened: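 Male C57BL/6J mice, 7–9 weeks old, on normal chow, individually caged; 3 mg/kg suspension in 0.5% methylcellulose by gavage each morning at 10 mL/kg for 4 days. Liver taken next morning; phospholipid fraction from about 40 mg tissue labeled, AA and DGLA measured by HPLC; AA/DGLA decrease versus vehicle group taken as 100%.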

CYP2C9 = CYP2C9 (Homo sapiens, UniProt P11712); experiment: Inhibition of CYP2C9 (unknown origin) at 10 uM
[5] = AUC (0 to 8 hrs) in mouse at 0.1 mg/kg, iv or 1 mg/kg, po; format: ADME, organism-based; conditions: in vivo
[6] = MRT (0 to 8 hrs) in mouse at 0.1 mg/kg, iv or 1 mg/kg, po measured; format: ADME, organism-based; conditions: in vivo
[7] = Oral bioavailability in mouse at 0.1 mg/kg, iv or 1 mg/kg administered as cassette dose up to 8 hrs; format: ADME, organism-based; conditions: in vivo
Mus musculus [8] = experiment: In vivo inhibition of D5D in ApoE knockout mouse assessed as decrease in AA/DGLA ratio at 0.3 mg/kg, po qd dosed via gavage for 2 weeks by HPLC analysis; format: functional; conditions: 336 h
Procedure, shortened: (§1)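 ApoE KO mice, 13 weeks old, fed Western diet for 2 weeks; from day after diet start, dosed by gavage each morning at 10 mL/kg with suspension (0.3–3 mg/kg). Livers taken morning after final dose; phospholipid AA and DGLA measured by HPLC after labeling; AA/DGLA decrease relative to vehicle group as 100%.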

Mus musculus [9] = experiment: In vivo inhibition of D5D in ApoE knockout mouse assessed as decrease in AA/DGLA ratio at 1 mg/kg, po qd dosed via gavage for 2 weeks by HPLC analysis; format: functional; conditions: 336 h; procedure, shortened: as §1
Mus musculus [10] = experiment: In vivo inhibition of D5D in ApoE knockout mouse assessed as decrease in AA/DGLA ratio at 3 mg/kg, po qd dosed via gavage for 2 weeks by HPLC analysis; format: functional; conditions: 336 h; procedure, shortened: as §1
hERG (KCNH2) = hERG (KCNH2) (Homo sapiens, UniProt Q12809); experiment: Inhibition of human ERG at 10 uM by patch clamp assay
Cytochrome P450 3A4 = Cytochrome P450 3A4 (Homo sapiens, UniProt P08684); experiment: Inhibition of CYP3A4 (unknown origin); format: ADME
Cytochrome P450 2C8 = biological target: T1, Cytochrome P450 2C8 (Homo sapiens, UniProt P10632); experiment: Inhibition of CYP2C8 (unknown origin); format: ADME
T1 sequence (P10632 whole entry): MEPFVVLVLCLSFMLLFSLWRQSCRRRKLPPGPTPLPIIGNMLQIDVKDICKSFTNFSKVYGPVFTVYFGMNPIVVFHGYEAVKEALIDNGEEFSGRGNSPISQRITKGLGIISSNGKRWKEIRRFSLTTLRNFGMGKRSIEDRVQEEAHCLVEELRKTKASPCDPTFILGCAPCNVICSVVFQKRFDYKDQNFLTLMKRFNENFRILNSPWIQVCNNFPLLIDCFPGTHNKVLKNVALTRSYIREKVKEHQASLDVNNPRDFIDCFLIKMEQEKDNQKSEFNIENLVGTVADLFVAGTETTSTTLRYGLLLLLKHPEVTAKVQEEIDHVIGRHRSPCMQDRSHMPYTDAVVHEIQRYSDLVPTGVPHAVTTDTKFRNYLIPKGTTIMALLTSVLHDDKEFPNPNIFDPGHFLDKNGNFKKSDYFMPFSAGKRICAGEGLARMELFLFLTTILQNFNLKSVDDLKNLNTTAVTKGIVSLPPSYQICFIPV

Cytochrome P450 2C9 = Cytochrome P450 2C9 (Homo sapiens, UniProt P11712); experiment: Inhibition of CYP2C9 (unknown origin); format: ADME
Cytochrome P450 2D6 = Cytochrome P450 2D6 (Homo sapiens, UniProt P10635); experiment: Inhibition of CYP2D6 (unknown origin); format: ADME
Canis familiaris = experiment: Cardiotoxicity in dog at 5 mg/kg, iv by ECG analysis; format: toxicity, organism-based, Canis lupus familiaris; conditions: in vivo
[11] = Cmax in dog at 5 mg/kg, iv; format: ADME, organism-based, Canis lupus familiaris; set-up: dose 5 mg/kg, route intravenous; conditions: in vivo
[12] = Cmax in ApoE knockout mouse at 1 mg/kg, po qd dosed via gavage for 2 weeks by HPLC analysis; format: ADME, organism-based; set-up: dose 1 mg/kg, route oral; conditions: in vivo
[13] = Ratio of Cmax in dog ECG model at 5 mg/kg, iv to Cmax in ApoE knockout mouse at 1 mg/kg, po qd dosed via gavage for 2 weeks; format: ADME, organism-based; conditions: in vivo, 336 h
Liver [14] = experiment: Metabolic stability in human liver microsomes; format: ADME, microsome
Liver [15] = experiment: Metabolic stability in mouse liver microsomes; format: ADME, microsome
[16] = AUC (0 to 8 hrs) in mouse at 1 mg/kg, po administered as cassette dose; format: ADME, organism-based; set-up: time < 8 hr, dose 1 mg/kg, route oral; conditions: in vivo
[17] = MRT (0 to 8 hrs) in mouse at 1 mg/kg, po administered as cassette dose; format: ADME, organism-based; conditions: in vivo
Mus musculus [18] = experiment: In vivo inhibition of D5D in C57BL/6J mouse liver assessed as decrease in AA/DGLA ratio by measuring inhibition index at 3 mg/kg, qd administered via oral gavage for 4 days by HPLC analysis relative to control; conditions: 96 h
[19] = Drug level in human hepatocytes treated with 5-(4-Fluorophenyl)-3-(3-methoxyphenyl)-1,3-oxazolidin-2-one by LC-MS/MS analysis; format: ADME, cell-based, Hepatocyte
[20] = Drug level in mouse hepatocytes treated with 5-(4-Fluorophenyl)-3-(3-methoxyphenyl)-1,3-oxazolidin-2-one by LC-MS/MS analysis; format: ADME, cell-based, Hepatocyte

Acyl-CoA (8-3)-desaturase (Rattus norvegicus, UniProt Q920R3), sequence (Q920R3 whole entry): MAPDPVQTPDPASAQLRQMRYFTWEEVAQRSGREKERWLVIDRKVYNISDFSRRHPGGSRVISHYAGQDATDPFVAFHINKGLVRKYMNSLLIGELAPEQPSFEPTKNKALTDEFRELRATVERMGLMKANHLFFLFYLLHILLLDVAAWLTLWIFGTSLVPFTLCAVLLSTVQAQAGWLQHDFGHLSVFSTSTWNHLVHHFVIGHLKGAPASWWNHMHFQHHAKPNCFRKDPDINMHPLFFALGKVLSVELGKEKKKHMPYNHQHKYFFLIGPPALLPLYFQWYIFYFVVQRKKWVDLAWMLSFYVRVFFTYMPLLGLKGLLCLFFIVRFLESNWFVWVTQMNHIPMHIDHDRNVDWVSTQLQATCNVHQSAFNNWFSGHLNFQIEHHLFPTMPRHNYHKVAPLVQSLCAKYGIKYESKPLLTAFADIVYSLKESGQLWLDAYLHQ
Acyl-CoA (8-3)-desaturase (Homo sapiens, UniProt O60427), sequence (O60427 whole entry): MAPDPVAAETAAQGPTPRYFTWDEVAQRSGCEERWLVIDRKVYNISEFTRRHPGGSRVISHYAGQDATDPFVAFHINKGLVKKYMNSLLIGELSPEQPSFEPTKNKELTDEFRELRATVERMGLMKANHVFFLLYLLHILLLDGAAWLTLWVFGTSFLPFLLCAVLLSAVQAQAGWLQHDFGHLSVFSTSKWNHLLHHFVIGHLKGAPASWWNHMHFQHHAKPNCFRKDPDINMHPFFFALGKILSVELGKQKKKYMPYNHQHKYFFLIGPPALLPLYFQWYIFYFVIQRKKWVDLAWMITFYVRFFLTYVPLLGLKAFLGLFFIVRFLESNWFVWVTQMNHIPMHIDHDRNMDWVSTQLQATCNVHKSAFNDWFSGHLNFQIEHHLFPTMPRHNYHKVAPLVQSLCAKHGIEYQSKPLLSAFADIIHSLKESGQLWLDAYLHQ
CYP2C9, sequence (P11712 whole entry): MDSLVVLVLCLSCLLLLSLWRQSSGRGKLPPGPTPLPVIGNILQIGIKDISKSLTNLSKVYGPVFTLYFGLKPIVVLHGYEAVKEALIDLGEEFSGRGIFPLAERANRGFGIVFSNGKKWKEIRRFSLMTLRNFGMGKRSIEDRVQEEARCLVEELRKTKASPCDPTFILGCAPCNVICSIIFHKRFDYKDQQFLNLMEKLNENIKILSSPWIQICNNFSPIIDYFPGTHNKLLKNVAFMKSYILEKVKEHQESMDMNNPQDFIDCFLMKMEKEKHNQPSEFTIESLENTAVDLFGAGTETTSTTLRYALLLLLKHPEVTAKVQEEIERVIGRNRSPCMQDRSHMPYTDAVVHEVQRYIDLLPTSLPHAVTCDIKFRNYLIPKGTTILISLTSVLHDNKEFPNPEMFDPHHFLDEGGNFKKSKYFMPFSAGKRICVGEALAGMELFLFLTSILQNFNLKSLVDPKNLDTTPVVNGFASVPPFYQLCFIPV
Cytochrome P450 3A4, sequence (P08684 whole entry): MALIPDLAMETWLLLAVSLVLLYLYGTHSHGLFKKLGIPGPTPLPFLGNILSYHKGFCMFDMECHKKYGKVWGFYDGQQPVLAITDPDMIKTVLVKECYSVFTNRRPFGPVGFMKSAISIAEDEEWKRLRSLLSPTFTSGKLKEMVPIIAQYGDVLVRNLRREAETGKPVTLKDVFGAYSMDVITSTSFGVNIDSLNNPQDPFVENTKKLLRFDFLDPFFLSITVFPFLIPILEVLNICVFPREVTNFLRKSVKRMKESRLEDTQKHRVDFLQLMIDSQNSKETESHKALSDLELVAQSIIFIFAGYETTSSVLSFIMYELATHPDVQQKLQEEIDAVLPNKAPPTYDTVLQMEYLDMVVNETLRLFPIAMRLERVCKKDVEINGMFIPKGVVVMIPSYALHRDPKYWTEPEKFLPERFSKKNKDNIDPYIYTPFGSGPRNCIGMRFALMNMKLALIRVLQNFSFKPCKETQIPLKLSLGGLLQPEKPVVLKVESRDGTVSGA
Cytochrome P450 2D6, sequence (P10635 whole entry): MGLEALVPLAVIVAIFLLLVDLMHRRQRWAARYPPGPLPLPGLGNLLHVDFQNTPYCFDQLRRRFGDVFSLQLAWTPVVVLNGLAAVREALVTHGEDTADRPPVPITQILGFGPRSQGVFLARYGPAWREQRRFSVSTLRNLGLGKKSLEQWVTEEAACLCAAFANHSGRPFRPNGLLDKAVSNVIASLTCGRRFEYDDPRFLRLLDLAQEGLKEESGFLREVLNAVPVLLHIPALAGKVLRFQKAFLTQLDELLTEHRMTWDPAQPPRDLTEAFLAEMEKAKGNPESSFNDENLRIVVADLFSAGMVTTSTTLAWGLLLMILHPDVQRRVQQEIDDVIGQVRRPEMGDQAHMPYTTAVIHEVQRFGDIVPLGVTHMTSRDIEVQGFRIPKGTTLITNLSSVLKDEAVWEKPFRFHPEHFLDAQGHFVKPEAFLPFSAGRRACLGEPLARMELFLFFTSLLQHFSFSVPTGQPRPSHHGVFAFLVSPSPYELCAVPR
Cytochrome P450 2C9, sequence (P11712 whole entry): as the sequence (P11712 whole entry) above
hERG (KCNH2), sequence (Q12809 whole entry): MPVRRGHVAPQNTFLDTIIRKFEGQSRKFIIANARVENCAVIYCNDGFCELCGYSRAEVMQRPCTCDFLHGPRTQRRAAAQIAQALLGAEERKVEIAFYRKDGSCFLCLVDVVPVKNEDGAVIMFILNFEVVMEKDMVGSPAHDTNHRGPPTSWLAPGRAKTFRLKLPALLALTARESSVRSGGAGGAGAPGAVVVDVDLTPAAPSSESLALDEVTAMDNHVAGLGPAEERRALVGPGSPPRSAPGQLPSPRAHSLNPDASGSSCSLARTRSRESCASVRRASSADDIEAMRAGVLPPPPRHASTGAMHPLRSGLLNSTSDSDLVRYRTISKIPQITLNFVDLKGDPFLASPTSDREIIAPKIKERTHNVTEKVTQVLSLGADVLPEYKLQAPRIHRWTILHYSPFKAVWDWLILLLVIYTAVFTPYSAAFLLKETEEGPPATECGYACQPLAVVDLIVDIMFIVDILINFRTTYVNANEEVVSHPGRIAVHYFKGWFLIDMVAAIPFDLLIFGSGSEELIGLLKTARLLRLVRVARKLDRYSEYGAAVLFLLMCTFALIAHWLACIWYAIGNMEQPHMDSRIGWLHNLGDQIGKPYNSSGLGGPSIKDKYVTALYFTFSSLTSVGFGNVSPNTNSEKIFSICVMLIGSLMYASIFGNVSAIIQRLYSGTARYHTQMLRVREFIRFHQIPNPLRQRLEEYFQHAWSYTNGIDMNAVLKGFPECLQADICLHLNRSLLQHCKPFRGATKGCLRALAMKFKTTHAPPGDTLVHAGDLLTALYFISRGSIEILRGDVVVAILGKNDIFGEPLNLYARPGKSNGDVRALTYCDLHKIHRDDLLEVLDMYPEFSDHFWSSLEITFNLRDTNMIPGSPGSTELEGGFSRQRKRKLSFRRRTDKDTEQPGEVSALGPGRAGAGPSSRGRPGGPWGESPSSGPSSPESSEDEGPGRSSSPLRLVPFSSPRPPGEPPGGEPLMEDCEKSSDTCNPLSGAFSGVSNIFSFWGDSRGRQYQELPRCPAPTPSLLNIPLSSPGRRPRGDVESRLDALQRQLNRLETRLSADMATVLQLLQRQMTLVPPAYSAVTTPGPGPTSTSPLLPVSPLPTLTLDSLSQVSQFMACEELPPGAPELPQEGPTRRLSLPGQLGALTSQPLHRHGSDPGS

Activity [1]: Not Active
IC50 [2]: 1.5 nM
IC50 [3]: 1.5 nM
inhibition at 10 µM (CYP2C9): 28.5%
AUC(0-t) [5]: 891 ng·h/mL
MRT last [6]: 4 h
bioavailability [7]: 53.3%
inhibition (INH) (Cytochrome P450 3A4): Not Active
inhibition (INH) (Cytochrome P450 2C8): Not Active
inhibition (INH) (Cytochrome P450 2C9): Not Active
inhibition (INH) (Cytochrome P450 2D6): Not Active
Cmax [11]: 7150 ng/mL
Cmax [12]: 280 ng/mL
SMILES: C[C@H]1[C@H](c2ccc(F)cc2)OC(=O)N1c1cc(C#N)cc(C#N)c1
inhibition in vivo at 3 mg/kg (Mus musculus [4]): 74%
inhibition in vivo at 0.3 mg/kg (Mus musculus [8]): 61%
inhibition in vivo at 1 mg/kg (Mus musculus [9]): 67%
inhibition in vivo at 3 mg/kg (Mus musculus [10]): 66%
inhibition at 10 µM (hERG (KCNH2)): 30.7%
Activity (Canis familiaris): Non-Toxic
Ratio [13]: > 25

IC50 [2]: 49 nM
IC50 [3]: 60 nM
Stability (Liver [14]): 4 µL/min/mg
Stability (Liver [15]): 50 µL/min/mg
SMILES: N#Cc1cccc(N2C[C@H](c3ccc(F)cc3)OC2=O)c1

IC50 [2]: 5800 nM
SMILES: C[C@@H]1[C@@H](c2ccc(F)cc2)OC(=O)N1c1cccc(C#N)c1

IC50 [2]: 5.3 nM
IC50 [3]: 8.7 nM
Stability (Liver [15]): 24 µL/min/mg
AUC(0-t) at 8 h [16]: 2080 ng·h/mL
MRT last [17]: 3.4 h
bioavailability [7]: 87.2%
SMILES: C[C@H]1[C@H](c2ccc(F)cc2)OC(=O)N1c1cccc(C#N)c1
inhibition in vivo at 3 mg/kg (Mus musculus [18]): 42%

IC50 [2]: 39 nM
SMILES: Cn1c(=O)n(Cc2cc(O)c(Cl)cc2Cl)c2ccccc21

IC50 [2]: 310 nM
SMILES: COc1ccc(CN(C)C(=O)c2ccc3c(c2)OCO3)c(OC)c1

Drug metabolism [19]: Metabolite_Detected
SMILES: O=C1OC(c2ccc(F)cc2)CN1c1cccc(O)c1 (centres undefined)

IC50 [2]: > 10000 nM
SMILES: N#Cc1cccc(N2C[C@@H](c3ccc(F)cc3)OC2=O)c1

IC50 [2]: < 1 nM
IC50 [3]: 0.52 nM
inhibition at 10 µM (CYP2C9): 44.2%
AUC(0-t) [5]: 974 ng·h/mL
MRT last [6]: 4.2 h
bioavailability [7]: 74.4%
SMILES: C[C@H]1[C@H](c2ccc(F)cc2)OC(=O)N1c1cc(Cl)cc(C#N)c1
inhibition in vivo at 3 mg/kg (Mus musculus [4]): 71%

Drug metabolism [19]: Metabolite_Detected
Drug metabolism [20]: Metabolite_Detected
SMILES: O=C1OC(c2ccc(F)cc2)CN1c1cccc(OS(=O)(=O)O)c1 (centres undefined)

Drug metabolism [19]: Metabolite_Detected
Drug metabolism [20]: Metabolite_Detected
SMILES: O=C1OC(c2ccc(F)cc2)CN1c1cccc(O[C@@H]2O[C@H](CO)[C@@H](O)[C@H](O)[C@H]2O)c1 (some centres undefined)

IC50 [2]: 450 nM
SMILES: CC1(C)C(c2ccc(F)cc2)OC(=O)N1c1cccc(C#N)c1 (racemic)

IC50 [2]: 12 nM
IC50 [3]: 1100 nM
SMILES: O=C1OC(c2ccccc2)CN1Cc1cc(O)c(Cl)cc1Cl (racemic)

IC50 [2]: 79 nM
IC50 [3]: 150 nM
SMILES: O=C1OC(c2ccc(F)cc2)CN1Cc1ccc(Cl)cc1Cl (racemic)

IC50 [2]: 13 nM
IC50 [3]: 8.9 nM
SMILES: C[C@H]1[C@H](c2ccc(F)cc2)OC(=O)N1c1cccc(C#N)c1 (racemic)

IC50 [2]: 410 nM
Stability (Liver [14]): 21 µL/min/mg
Stability (Liver [15]): 7 µL/min/mg
SMILES: C[C@@H]1[C@H](c2ccc(F)cc2)OC(=O)N1c1cccc(C#N)c1 (racemic)

IC50 [2]: 51 nM
IC50 [3]: 170 nM
Stability (Liver [14]): 81 µL/min/mg
SMILES: O=C1OC(c2ccc(F)cc2)CN1c1cccc(F)c1 (racemic)

IC50 [2]: 150 nM
IC50 [3]: 190 nM
Stability (Liver [14]): 45 µL/min/mg
SMILES: O=C1OC(c2ccc(F)cc2)CN1c1ccccc1 (racemic)

IC50 [2]: 78 nM
IC50 [3]: 170 nM
Stability (Liver [15]): 94 µL/min/mg
SMILES: N#Cc1cccc(N2CC(c3ccc(F)cc3)OC2=O)c1 (racemic)

IC50 [2]: 13 nM
IC50 [3]: 18 nM
SMILES: COc1ccc(OC)c(N2CC(c3ccc(F)cc3)OC2=O)c1 (racemic)

IC50 [2]: 360 nM
SMILES: COc1ccc(OC)c(N2CCN(C(=O)c3ccc(Cl)cc3)C(C)C2=O)c1 (racemic)

SMILES: CCn1cc(C(=O)N(C)C(C)c2ccc(F)cc2)c2ccccc21 (racemic)
IC50 [2]: 47 nM

IC50 [2]: 4 nM
IC50 [3]: 3.7 nM
AUC(0-t) at 8 h [16]: 1200 ng·h/mL
MRT last [17]: 3.8 h
bioavailability [7]: 61%
SMILES: C[C@H]1[C@H](c2ccc(F)cc2)OC(=O)N1c1cc(F)cc(C#N)c1 (racemic)
inhibition in vivo at 3 mg/kg (Mus musculus [18]): 63%

IC50 [2]: 23 nM
IC50 [3]: 55 nM
Stability (Liver [14]): 72 µL/min/mg
SMILES: O=C1OC(c2ccc(F)cc2)CN1c1cccc(Cl)c1 (racemic)

Reference: ChEMBL document CHEMBL4024749, “Discovery of 3,5-Diphenyl-4-methyl-1,3-oxazolidin-2-ones as Novel, Potent, and Orally Available Δ-5 Desaturase (D5D) Inhibitors” (J Med Chem, 2017)
